In publication PMC9321963 (Birth Defects Research, 2022):
Values joined by “and” are separate entries in the source; they are usually repeats but may differ in a detail not shown here. Equal entries are not always repeated. Where two headings read alike, the source gives them in different places.

Legend:
[1] = Rat investigative embryofetal developmental toxicity study; format: in vivo; settings: female, Sprague-Dawley, rat, in vivo, oral
In short: (§1)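 Crl:OFA SD naïve time-mated females, 25 per group (plug day = GD0), under GLP and ICH S5(R2). Oral daily doses of 20, 40 or 60 mg/kg/day were given GD6–GD17; an extra 60 mg/kg/day group was dosed only GD8–GD11 (diaphragm formation). Suspension vehicle: 20% w/w Kolliphor HS 15 / 50% w/w PEG 400 in water. CO2 euthanasia and necropsy on GD21. Maternal endpoints were recorded, plus fetal weight, external and visceral exams.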

[2] = system: pregnant rats; experiment: as above; format: in vivo; settings: rat investigative EFD; for mean maternal body weight gain, % of controls: dosing and post dose periods
In short: as §1

[3] = molecular target: PI4Kα (Homo sapiens, UniProt P42356); settings: chemoproteomic profiling, ref Paquet et al., [2017]; cited from earlier work
[4] = Rat main embryofetal developmental toxicity study; format: in vivo; settings: female, Sprague-Dawley, rat, in vivo, oral, maternal NOAEL, rat main EFD
In short: (§2)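 GLP main study following ICH S5(R2): 24 time-mated naïve Crl:CD SD females per group (plug day = GD0) given 2, 6 or 20 mg/kg/day orally once daily GD6–GD17. Vehicle was 20% w/w Kolliphor HS 15 / 50% w/w PEG 400 in water, with the compound suspended in it. Necropsy followed CO2 euthanasia on GD21. Maternal body weight, weight gain, food intake, pregnancy status, corpora lutea, postimplantation loss and live fetuses were recorded. Fetal weight, external, visceral and skeletal examinations were done.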

[5] = system: pregnant rats; experiment: Rat main embryofetal developmental toxicity study; format: in vivo; settings: for food consumption, % of control / maternal weight gain, % of control: GD6 to GD9
In short: as §2

[6] = human, male, ref McCarthy et al. ([2020]), cited from earlier work
[7] = 60 mg/kg/day, only dosed GD8 to GD11
[8] = rat main EFD, 2 mg/kg/day GD6-GD17
[9] = rat main EFD, 6 mg/kg/day GD6-GD17
[10] = rat main EFD, 20 mg/kg/day GD6-GD17

PI4Kα, sequence (P42356 whole entry): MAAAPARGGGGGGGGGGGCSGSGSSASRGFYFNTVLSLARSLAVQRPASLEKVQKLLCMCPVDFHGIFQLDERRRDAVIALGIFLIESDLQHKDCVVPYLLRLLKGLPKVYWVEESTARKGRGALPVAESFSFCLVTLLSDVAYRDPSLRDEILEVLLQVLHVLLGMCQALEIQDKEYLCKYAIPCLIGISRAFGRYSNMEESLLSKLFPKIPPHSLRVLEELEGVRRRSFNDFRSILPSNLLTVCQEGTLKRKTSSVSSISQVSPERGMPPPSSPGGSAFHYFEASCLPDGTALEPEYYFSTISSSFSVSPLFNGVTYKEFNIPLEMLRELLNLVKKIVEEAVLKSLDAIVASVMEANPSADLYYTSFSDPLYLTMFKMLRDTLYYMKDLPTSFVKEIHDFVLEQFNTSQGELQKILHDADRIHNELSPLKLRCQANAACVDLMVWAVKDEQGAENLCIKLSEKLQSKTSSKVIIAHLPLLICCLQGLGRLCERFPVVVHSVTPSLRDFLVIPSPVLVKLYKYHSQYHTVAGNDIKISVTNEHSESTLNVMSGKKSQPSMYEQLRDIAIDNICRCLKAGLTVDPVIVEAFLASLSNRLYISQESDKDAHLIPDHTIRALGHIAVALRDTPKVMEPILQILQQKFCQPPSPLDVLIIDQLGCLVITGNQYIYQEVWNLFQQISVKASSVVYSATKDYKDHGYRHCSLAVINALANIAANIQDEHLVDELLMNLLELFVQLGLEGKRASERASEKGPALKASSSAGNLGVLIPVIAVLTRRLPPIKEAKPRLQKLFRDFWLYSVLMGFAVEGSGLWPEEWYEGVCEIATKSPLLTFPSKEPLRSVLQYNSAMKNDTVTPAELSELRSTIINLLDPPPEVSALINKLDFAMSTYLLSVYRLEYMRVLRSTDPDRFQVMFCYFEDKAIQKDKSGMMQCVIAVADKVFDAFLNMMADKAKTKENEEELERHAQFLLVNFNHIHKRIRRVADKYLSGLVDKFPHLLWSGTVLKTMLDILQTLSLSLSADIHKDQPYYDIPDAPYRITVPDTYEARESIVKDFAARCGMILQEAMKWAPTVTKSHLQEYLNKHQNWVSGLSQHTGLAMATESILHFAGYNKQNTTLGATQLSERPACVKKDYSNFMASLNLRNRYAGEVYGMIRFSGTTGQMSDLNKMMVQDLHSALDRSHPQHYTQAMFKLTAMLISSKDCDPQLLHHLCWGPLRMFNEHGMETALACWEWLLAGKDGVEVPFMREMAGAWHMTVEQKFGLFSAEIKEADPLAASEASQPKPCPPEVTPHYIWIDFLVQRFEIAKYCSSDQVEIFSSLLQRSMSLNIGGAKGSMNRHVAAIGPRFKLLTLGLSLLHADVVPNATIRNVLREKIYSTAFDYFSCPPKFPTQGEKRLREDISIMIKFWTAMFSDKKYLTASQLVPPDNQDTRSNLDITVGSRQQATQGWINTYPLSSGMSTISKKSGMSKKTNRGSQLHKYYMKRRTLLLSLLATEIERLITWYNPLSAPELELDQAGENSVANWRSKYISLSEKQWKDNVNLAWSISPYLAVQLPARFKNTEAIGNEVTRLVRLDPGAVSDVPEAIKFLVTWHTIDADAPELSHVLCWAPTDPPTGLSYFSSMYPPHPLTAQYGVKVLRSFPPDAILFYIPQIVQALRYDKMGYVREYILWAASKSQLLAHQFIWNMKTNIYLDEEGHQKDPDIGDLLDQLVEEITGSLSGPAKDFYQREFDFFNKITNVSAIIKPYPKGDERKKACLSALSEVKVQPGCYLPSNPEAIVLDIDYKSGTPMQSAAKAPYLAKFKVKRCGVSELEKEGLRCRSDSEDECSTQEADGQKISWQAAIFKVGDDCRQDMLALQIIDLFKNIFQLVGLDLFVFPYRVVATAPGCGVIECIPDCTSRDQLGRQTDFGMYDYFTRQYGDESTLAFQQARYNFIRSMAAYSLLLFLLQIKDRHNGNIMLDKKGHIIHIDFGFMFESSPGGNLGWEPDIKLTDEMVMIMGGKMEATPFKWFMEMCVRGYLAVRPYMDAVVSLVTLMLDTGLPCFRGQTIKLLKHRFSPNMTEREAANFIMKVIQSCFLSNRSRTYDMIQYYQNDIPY

CS(=O)(=O)c1ccc(-c2cnc(N)c(-c3ccc(C(F)(F)F)nc3)c2)cc1 [MMV390048]
NOAEL [1]: 20 mg/kg/day
NOAEL for developmental toxicity [2]: not established
Blood vessels AARS, fetuses with malformation/total fetuses examined ([2]; 20 mg/kg/day GD6-GD17): 2/280
Blood vessels AARS, litters with malformation/total litters examined ([2]; 20 mg/kg/day GD6-GD17): 2/24
Blood vessels ADA, fetuses with malformation/total fetuses examined ([2]; 20 mg/kg/day GD6-GD17): 4/280
Blood vessels ADA, litters with malformation/total litters examined ([2]; 20 mg/kg/day GD6-GD17): 3/24
Blood vessels IAA, fetuses with malformation/total fetuses examined ([2]; 20 mg/kg/day GD6-GD17): 2/280
Blood vessels IAA, litters with malformation/total litters examined ([2]; 20 mg/kg/day GD6-GD17): 2/24
Blood vessels NPT, fetuses with malformation/total fetuses examined ([2]; 20 mg/kg/day GD6-GD17): 1/280
Blood vessels NPT, litters with malformation/total litters examined ([2]; 20 mg/kg/day GD6-GD17): 1/24
Edema, fetuses with malformation/total fetuses examined ([2]; 20 mg/kg/day GD6-GD17): 1/280
Edema, litters with malformation/total litters examined ([2]; 20 mg/kg/day GD6-GD17): 1/24
Female with viable fetuses ([2]; 20 mg/kg/day GD6-GD17): 24/24
Fetal BW % from CTL ([2]; 20 mg/kg/day GD6-GD17): −10%
Heart VSD, fetuses with malformation/total fetuses examined ([2]; 20 mg/kg/day GD6-GD17): 1/280
Heart VSD, litters with malformation/total litters examined ([2]; 20 mg/kg/day GD6-GD17): 1/24
Hernias, fetuses with malformation/total fetuses examined ([2]; 20 mg/kg/day GD6-GD17): 35/280
Hernias, litters with malformation/total litters examined ([2]; 20 mg/kg/day GD6-GD17): 16/24
Postimplantation loss (%) ([2]; 20 mg/kg/day GD6-GD17): 9.6%
females with no viable fetuses, number ([2]; 40 mg/kg/day): 6 females
Blood vessels AARS, fetuses with malformation/total fetuses examined ([2]; 40 mg/kg/day GD6-GD17): 8/97
Blood vessels AARS, litters with malformation/total litters examined ([2]; 40 mg/kg/day GD6-GD17): 8/16
Blood vessels ADA, fetuses with malformation/total fetuses examined ([2]; 40 mg/kg/day GD6-GD17): 9/97
Blood vessels ADA, litters with malformation/total litters examined ([2]; 40 mg/kg/day GD6-GD17): 7/16
Blood vessels IAA, fetuses with malformation/total fetuses examined ([2]; 40 mg/kg/day GD6-GD17): 4/97
Blood vessels IAA, litters with malformation/total litters examined ([2]; 40 mg/kg/day GD6-GD17): 4/16
Blood vessels NPT, fetuses with malformation/total fetuses examined ([2]; 40 mg/kg/day GD6-GD17): 9/97
Blood vessels NPT, litters with malformation/total litters examined ([2]; 40 mg/kg/day GD6-GD17): 6/16
Edema, fetuses with malformation/total fetuses examined ([2]; 40 mg/kg/day GD6-GD17): 1/97
Edema, litters with malformation/total litters examined ([2]; 40 mg/kg/day GD6-GD17): 1/16
Female with viable fetuses ([2]; 40 mg/kg/day GD6-GD17): 16/22
Fetal BW % from CTL ([2]; 40 mg/kg/day GD6-GD17): −24%
Heart Thick VW, fetuses with malformation/total fetuses examined ([2]; 40 mg/kg/day GD6-GD17): 1/97
Heart Thick VW, litters with malformation/total litters examined ([2]; 40 mg/kg/day GD6-GD17): 1/16
Heart VSD, fetuses with malformation/total fetuses examined ([2]; 40 mg/kg/day GD6-GD17): 21/97
Heart VSD, litters with malformation/total litters examined ([2]; 40 mg/kg/day GD6-GD17): 8/16
Hernias, fetuses with malformation/total fetuses examined ([2]; 40 mg/kg/day GD6-GD17): 63/97
Hernias, litters with malformation/total litters examined ([2]; 40 mg/kg/day GD6-GD17): 15/16
Postimplantation loss (%) ([2]; 40 mg/kg/day GD6-GD17): 66.45%
mean maternal body weight gain, % of controls ([2]; 40 mg/kg/day): 41 % of controls
females with no viable fetuses, number ([2]; 60 mg/kg/day): 11 females
mean maternal body weight gain, % of controls ([2]; 60 mg/kg/day): 49 % of controls
Blood vessels AARS, fetuses with malformation/total fetuses examined [2, 7]: 12/65
Blood vessels AARS, litters with malformation/total litters examined [2, 7]: 12/14
Blood vessels ADA, fetuses with malformation/total fetuses examined [2, 7]: 10/65
Blood vessels ADA, litters with malformation/total litters examined [2, 7]: 6/14
Blood vessels IAA, fetuses with malformation/total fetuses examined [2, 7]: 1/65
Blood vessels IAA, litters with malformation/total litters examined [2, 7]: 1/14
Blood vessels NPT, fetuses with malformation/total fetuses examined [2, 7]: 10/65
Blood vessels NPT, litters with malformation/total litters examined [2, 7]: 6/14
Edema, fetuses with malformation/total fetuses examined [2, 7]: 2/65
Edema, litters with malformation/total litters examined [2, 7]: 1/14
Female with viable fetuses [2, 7]: 14/25
Fetal BW % from CTL [2, 7]: −26%
Heart Thick VW, fetuses with malformation/total fetuses examined [2, 7]: 3/65
Heart Thick VW, litters with malformation/total litters examined [2, 7]: 3/14
Hernias, fetuses with malformation/total fetuses examined [2, 7]: 31/65
Hernias, litters with malformation/total litters examined [2, 7]: 11/14
Postimplantation loss (%) [2, 7]: 79.22% and 79.2%
binding to human PI4Kα [3]: no binding
NOAEL [4]: 2 mg/kg/day
Developmental safety margins ([5]; rat NOAEL of 6 mg/kg/day vs observed clinical PK data, human volunteers and patients): < 1
Female with viable fetuses [5, 8]: 22/22
Postimplantation loss (%) [5, 8]: 6.9%
Edema, fetuses with malformation/total fetuses examined [5, 9]: 1/336
Edema, litters with malformation/total litters examined [5, 9]: 1/23
Female with viable fetuses [5, 9]: 23/23
Postimplantation loss (%) [5, 9]: 3.5%
food consumption, % of control ([5]; rat main EFD, 6 mg/kg/day): 8.9 % of control
maternal weight gain, % of control ([5]; rat main EFD, 6 mg/kg/day): 20.2 % of control
Female with viable fetuses [5, 10]: 22/22
Hernias, fetuses with malformation/total fetuses examined [5, 10]: 1/154
Hernias, litters with malformation/total litters examined [5, 10]: 1/22
Postimplantation loss (%) [5, 10]: 2.9%
food consumption, % of control ([5]; rat main EFD, 20 mg/kg/day): 11.5 % of control
maternal weight gain, % of control ([5]; rat main EFD, 20 mg/kg/day): 41.1 % of control
AUC(0−inf) ([6]; dose 40 mg): 30,320 hr*ng/ml
C max ([6]; dose 40 mg): 272.7 ng/mL
T max ([6]; dose 40 mg): 1.5 h
AUC(0−inf) ([6]; dose 80 mg): 82,680 hr*ng/ml
C max ([6]; dose 80 mg): 561 ng/mL
AUC(0−inf) ([6]; dose 120 mg): 137,800 hr*ng/ml
C max ([6]; dose 120 mg): 1,094 ng/ml
T max ([6]; dose 120 mg): 1 h
